Assay outcomes as filed in PubChem BioAssay.
Only some compounds are listed: those with a hit (about 2.3% of all), similar ones and a draw of the others.
SKKanGAS inh – SKKanGAS growth inhibition. S. pyogenes SKKanGAS, kanamycin growth, BacTiter-Glo, 6 h. inhibition, % at 7.5 µM. 1.3% of 300,000 active;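 active = mean replicate score, as percent of positive control median, at least 50; inconclusive = mean below 50 but one replicate at or above 50; inactive = mean and every replicate below 50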;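 note: strain carries kanamycin resistance gene driven by streptokinase promoter and grows in 40 µg/ml kanamycin; loss of luminescence reflects streptokinase promoter inhibition or plain growth inhibition; 0% = median of DMSO wells and 100% = positive control at its reference dose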
Calb FLC – affects C. albicans growth with fluconazole; growth inhibition, % (test concentration not listed); C. albicans CaCi-2 (fluconazole-resistant clinical isolate) + fluconazole, Alamar Blue growth, 48 h; 0.57% of 300,000 active; AID 1979;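 active = growth inhibition above about 58% in most replicates, limit read from the data, passing the limit was not always enough; inconclusive = exactly half the replicates above a set limit; inactive = most replicates below a set limit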;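 note: all wells also contain fluconazole at 8 µg/ml as a sub-toxic cotreatment; 0% = median of DMSO wells and 100% = median of geldanamycin control wells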
ARFGAP1 inh – rat ARFGAP1 inhibition; Q62848; inhibition, % at 16.5 µM; Arfgap1-stimulated ARF1 GTP hydrolysis, GDP FP detection; 0.26% of 360,000 active;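 active = inhibition above a per-plate limit, mean inhibition of low control wells plus 3 SD, cut at about 25% in these data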;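 note: 0% = DMSO wells with enzyme and 100% = wells lacking Arfgap1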
Target sequence (Q62848 1-136 limits assumed): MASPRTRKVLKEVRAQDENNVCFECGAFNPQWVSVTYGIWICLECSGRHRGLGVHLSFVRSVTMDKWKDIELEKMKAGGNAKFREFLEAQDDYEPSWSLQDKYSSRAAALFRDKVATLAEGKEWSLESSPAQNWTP
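Replicates: Single well per compound | Assay system: Truncated rat Arfgap1 GAP domain | Control set: No-Arfgap1 wells (100%) versus DMSO full-reaction wells (0%) | Times: Enzyme reaction 120 min at 25 °C after 20 min preincubation | Reagent: Human ARF1(Δ1-17)-GTP substrate | Measured by: Tracer-displacement fluorescence polarization with EDTA stop, 620/688 nm | Measure: Percent inhibition of Arfgap1-stimulated GTP hydrolysis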
ASAP1 GAP inh – inhibitors of human ASAP1 ArfGAP activity; Q9ULH1; ASAP1-stimulated ARF1 GTP hydrolysis, GDP FP detection; inhibition, % at 16.5 µM; 0.19% of 360,000 active; in the data active = inhibition above about 25%;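 note: 0% = vehicle with enzyme and substrate and 100% = no enzyme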
sPLA2-III inh – Inhibits HGIII-sPLA2 liposome hydrolysis, primary screen; QFRET BODIPY PC-A2 liposome hydrolysis, fluorescence; 0.56% of 370,000 active; inhibition, % at 12.2 µM; AID 743126; Q9NZ20;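 active = inhibition above mean plus 3 SD of compounds lying within the high and low control bounds, cut at about 19% in these data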;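 note: 0% = median of test compound wells and 100% = no enzyme DMSO wells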
Target sequence (Q9NZ20 whole entry, looked up): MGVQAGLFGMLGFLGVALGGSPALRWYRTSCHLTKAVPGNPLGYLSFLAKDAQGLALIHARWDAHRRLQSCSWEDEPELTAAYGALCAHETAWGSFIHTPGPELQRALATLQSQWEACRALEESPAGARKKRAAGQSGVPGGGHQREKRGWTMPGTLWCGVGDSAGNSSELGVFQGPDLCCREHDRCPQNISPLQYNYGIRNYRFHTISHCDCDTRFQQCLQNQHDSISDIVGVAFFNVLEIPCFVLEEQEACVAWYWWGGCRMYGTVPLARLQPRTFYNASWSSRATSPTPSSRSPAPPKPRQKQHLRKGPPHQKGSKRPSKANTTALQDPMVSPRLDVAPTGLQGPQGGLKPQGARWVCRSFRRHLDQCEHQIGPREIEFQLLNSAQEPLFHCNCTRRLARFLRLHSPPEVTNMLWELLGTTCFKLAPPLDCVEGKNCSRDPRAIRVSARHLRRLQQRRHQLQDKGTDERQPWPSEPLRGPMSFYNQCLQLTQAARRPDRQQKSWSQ
* = called active by the depositor.

`O=C(NNC(=O)c1cc2ccccc2cc1O)c1cccs1` gave SKKanGAS inh 0.9, Calb FLC 91.4*, ARFGAP1 inh -7.2, ASAP1 GAP inh 3.6 and sPLA2-III inh 14.2.
For N#C/C(=C\c1ccc(N2CCOCC2)cc1)c1ccccc1 the results were SKKanGAS inh 3.2, Calb FLC 87.4*, ARFGAP1 inh 3.6, ASAP1 GAP inh 7.0 and sPLA2-III inh 5.1.
Screening Cc1ccc(NC(=S)NC(=O)c2ccc(F)cc2)cc1S(=O)(=O)Nc1cccc(Cl)c1 returned SKKanGAS inh 70.2*, Calb FLC -1.5, ARFGAP1 inh 6.0, ASAP1 GAP inh 0.6 and sPLA2-III inh -12.8.
N#C/C(=C(/O)COC(=O)c1ccccc1O)c1nc2ccccc2s1 was read as SKKanGAS inh 33.1, Calb FLC 83.3*, ARFGAP1 inh -2.3, ASAP1 GAP inh 8.1 and sPLA2-III inh -6.1.
`O=c1ccoc2ccccc12` gave ARFGAP1 inh -1.3, ASAP1 GAP inh 7.6 and sPLA2-III inh 5.5.
Cc1c(Cl)ccc2c1NC(=O)[C@]21N[C@@H](Cc2ccccc2)[C@H]2C(=O)N(c3ccc(F)cc3)C(=O)[C@H]21 was read as SKKanGAS inh 13.3, Calb FLC 89.1*, ARFGAP1 inh 1.6, ASAP1 GAP inh -7.3 and sPLA2-III inh -37.8.
For NC(=O)c1oc2ccccc2c1NC(=O)c1ccc([N+](=O)[O-])o1 the results were SKKanGAS inh 73.0*, Calb FLC 53.6, ARFGAP1 inh 11.3, ASAP1 GAP inh 5.6 and sPLA2-III inh 9.4.
Screening CN(C)S(=O)(=O)c1ccc(C(=O)Nc2nnc(-c3ccc4c(c3)CCCC4)o2)cc1 returned SKKanGAS inh 94.3*, Calb FLC 30.2, ARFGAP1 inh 9.6, ASAP1 GAP inh -0.2 and sPLA2-III inh 10.7.
For O=c1cc(-c2ccccc2)nc2c(-c3ccccc3)c(C(F)(F)F)[nH]n12 the results were SKKanGAS inh 56.0*, Calb FLC 3.5, ARFGAP1 inh -9.5, ASAP1 GAP inh 4.7 and sPLA2-III inh -39.0.
O=[N+]([O-])c1cc(CN2CCN(c3ccccc3)CC2)c(O)c2ncccc12 was read as SKKanGAS inh inconclusive, Calb FLC 100.5*, ARFGAP1 inh 4.7, ASAP1 GAP inh -7.7 and sPLA2-III inh 9.0.
For O=C(Cn1c(-c2cncs2)nc2ccccc21)NCc1cccs1 the results were sPLA2-III inh 6.5.
For CCc1nc2ccc(C(=O)NCc3ccccc3OC)cn2c1N(C)Cc1ccc(OC)cc1 the results were ARFGAP1 inh -4.9, ASAP1 GAP inh -1.6 and sPLA2-III inh -7.3.
Screening Oc1ccc(N=Nc2ccc3c(c2)OCCO3)c(O)c1 returned SKKanGAS inh -3.9, Calb FLC 3.4, ARFGAP1 inh -12.7, ASAP1 GAP inh -2.3 and sPLA2-III inh -1.0.
For CCN(CC)c1nc(NN)nc(Nc2ccc(C)c(Cl)c2)n1 the results were SKKanGAS inh 104.5*, Calb FLC 3.1, ARFGAP1 inh 7.6, ASAP1 GAP inh -5.2 and sPLA2-III inh -1.6.
For NS(=O)(=O)c1ccc(-c2ccc(/C=C3\SC(=S)N(C4CCS(=O)(=O)C4)C3=O)o2)cc1 (centres undefined) the results were SKKanGAS inh 73.4*, Calb FLC 23.0, ARFGAP1 inh 5.3, ASAP1 GAP inh 11.5 and sPLA2-III inh -3.4.
For CC(=O)NC1CCCN(O)C(=O)/C=C(\C)CCOC(=O)C(NC(C)=O)CCCN(O)C(=O)/C=C(\C)CCOC(=O)C(NC(C)=O)CCCN(O)C(=O)/C=C(\C)CCOC1=O (centres undefined) the results were SKKanGAS inh -5.6 and Calb FLC 85.8*.
O=C(Nc1cccc(-c2cn3ccccc3n2)c1)c1ccccc1 was read as SKKanGAS inh -7.1, Calb FLC 22.5, ARFGAP1 inh 8.1, ASAP1 GAP inh -13.4 and sPLA2-III inh -2.5.
CC(C)Cn1c2c(c(O)c(C(=O)Nc3ccc(F)cc3)c1=O)CCCC2 was read as SKKanGAS inh 14.7, Calb FLC 8.1, ARFGAP1 inh -4.3, ASAP1 GAP inh 3.7 and sPLA2-III inh 3.9.
CC(C)Oc1ccc(Oc2ccc(C#C[C@H](C)N3C(=O)c4ccccc4C3=O)cc2)cn1 was read as sPLA2-III inh 1.8.
Screening CCc1nc2ccccc2c(=O)n1NC(=O)c1c(O)c2ccccc2n(CC)c1=O returned SKKanGAS inh 25.8, Calb FLC 18.4, ARFGAP1 inh -2.2, ASAP1 GAP inh -4.8 and sPLA2-III inh 1.6.
Screening COC(=O)c1cc(-c2ccc(C)c3ccccc23)c(=O)n2c1CCC2 returned sPLA2-III inh -7.7.
Screening S=C(NCc1cccs1)Nc1cc(Cl)cc(Cl)c1 returned SKKanGAS inh 65.8*, Calb FLC 5.7, ARFGAP1 inh 8.3, ASAP1 GAP inh 4.9 and sPLA2-III inh -3.6.
Screening CC(=O)COc1cccc2ccc(/C=C/c3ccc(Br)s3)nc12 returned SKKanGAS inh 15.0, Calb FLC 10.6, ARFGAP1 inh 15.7, ASAP1 GAP inh 7.2 and sPLA2-III inh -3.2.
Cn1nnnc1Sc1ncnc2scc(-c3cnc(N)nc3)c12 was read as sPLA2-III inh -3.6.
For Cc1c(Cc2ccccc2)c(=O)oc2cc(OCc3ccc(C(=O)O)cc3)ccc12 the results were SKKanGAS inh 54.4*, Calb FLC -3.8, ARFGAP1 inh -0.4, ASAP1 GAP inh -1.6 and sPLA2-III inh 1.4.
For COc1ccc(CNS(=O)(=O)c2cc(Br)ccc2Br)c(OC)c1 the results were ARFGAP1 inh -3.0, ASAP1 GAP inh -2.8 and sPLA2-III inh -14.5.
Screening Oc1ccc(CN2CCN(Cc3ccccc3)CC2)c2cccnc12 returned SKKanGAS inh 5.9, Calb FLC 60.3*, ARFGAP1 inh 0.4, ASAP1 GAP inh -2.7 and sPLA2-III inh 4.0.
`O=S(=O)(Cc1cc(NCc2ccccc2)nc(-c2ccccn2)n1)c1ccccc1` gave SKKanGAS inh 56.3*, Calb FLC -6.4, ARFGAP1 inh -8.4, ASAP1 GAP inh 9.8 and sPLA2-III inh -8.1.
`Oc1c(I)cc(Cl)c2cccnc12` gave SKKanGAS inh 99.6*, ARFGAP1 inh -2.3, ASAP1 GAP inh -8.3 and sPLA2-III inh 5.6.
`C[C@H]1[C@@H](c2ccccc2)OC(O)([C@H](Cc2ccccc2)NC(=O)OC(C)(C)C)CN1C` (some centres undefined) gave sPLA2-III inh -4.9.
Screening Cc1nc2ccccc2c(=O)n1/N=C/c1ccc2ccccc2c1O returned SKKanGAS inh 54.9* and Calb FLC -1.9.
